Hits are enriched below; roughly 4.1% of the tested compounds scored in any of these assays.
Kir21 inh: inhibitors of mouse Kir2.1 inward-rectifier potassium channel | HEK293-Kir2.1, FluxOR thallium flux fluorescence; stronger effect = lower value | B-score at 10 µM | actives 0.85% (n = 310,000) | AID 1672, 2009;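 active means fluorescence ratio B-score at or below minus 3 SD of library scores, with starting-brightness B-score within 2 SD, cut at about -4.2 in these data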;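 further: channel flux triggered by added potassium and thallium sulfate stimulus; B-score of peak minus minimum fluorescence over baseline after thallium stimulus; more negative B-score means stronger Kir2.1 block with less thallium influx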
MrgX1 antag: antagonists of human MrgX1 receptor, primary screen, HEK293 cells, Fluo-4 calcium flux; Mas-related G-protein coupled receptor member X1 (Homo sapiens), Q96LB2; BAM8-22 antagonism; stronger effect = lower value; B-score at 10 µM; actives 1.3% (n = 310,000); AID 588676, 2011;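 active means calcium-response B-score plate-corrected more than 3 library SD below zero, starting fluorescence within 5 deviations, no agonist response on first addition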;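 further: peak minus trough fluorescence over baseline after final BAM8-22 challenge near maximal dose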
Target sequence (Q96LB2 whole entry, looked up): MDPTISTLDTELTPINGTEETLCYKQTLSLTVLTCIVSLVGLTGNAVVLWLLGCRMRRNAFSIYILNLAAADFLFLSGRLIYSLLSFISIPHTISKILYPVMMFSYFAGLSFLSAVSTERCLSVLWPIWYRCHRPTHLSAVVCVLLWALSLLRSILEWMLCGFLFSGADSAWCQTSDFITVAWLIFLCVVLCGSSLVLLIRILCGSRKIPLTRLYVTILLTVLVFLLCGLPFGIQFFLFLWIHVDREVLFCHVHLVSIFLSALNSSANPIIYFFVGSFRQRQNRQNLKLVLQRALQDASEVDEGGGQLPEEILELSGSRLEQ
MrgX1 allo act: positive allosteric modulators of MrgX1, primary screen, HEK293 cells, Fluo-4 calcium flux; FDSS; stronger effect = higher value; actives 0.63% (n = 310,000); AID 588675, 2011; B-score at 10 µM;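 active means plate-corrected calcium response at least 3 library SD above typical, normal starting fluorescence, not activating the receptor alone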;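 further: compound read alongside a low EC10 to EC30 dose of BAM8-22 agonist; peak minus trough fluorescence over baseline measured at the second addition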
MrgX1 ag: agonists of human MrgX1 receptor, primary screen, HEK293 cells, Fluo-4 calcium flux; actives 0.44% (n = 310,000); AID 588627, 2011; B-score at 10 µM; Mas-related G-protein coupled receptor member X1 (Homo sapiens), Q96LB2; Fluo-4 calcium fluorescence, agonist mode; stronger effect = higher value;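 active means calcium response B-score plate-corrected fluorescence ratio at least 3 library SD, with starting fluorescence B-score inside 5 SD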
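times = overnight plating, then 30 min 37 °C plus 30 min room-temperature dye loading | assay system = stable human MrgX1 HEK293 cell line | input = fifteen thousand cells per well | signal = kinetic calcium dye fluorescence, Fluo-4 NW | dosing = compound delivered in addition one of three | read-out = B-scored fluorescence response ratio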
RGS4 pot: RGS4 potentiators or activators, primary screen, cell-based, HEK293 M3R inducible RGS4, calcium flux. actives 0.92% (n = 310,000). carbachol calcium flux Fluo4; stronger effect = lower value. B-score at 10 µM. AID 463111, 2010;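 active means B-score of the integrated calcium signal more than 4 SD below the library mean, with starting fluorescence not abnormally high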;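 further: negative B-score means reduced calcium response which marks RGS4 activation or potentiation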
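Assay system: HEK293 FlpIn-TREx cells, stable M3R, doxycycline-inducible RGS4 / Probe or stimulus: carbachol, ECmax concentration / Times: overnight RGS4 induction, 30 min dye load 37 °C, 20 min compound RT / Signal: kinetic calcium fluorescence imaging with Fluo4-AM dye, 2 µM / Measure: Agonist-evoked peak-minus-minimum fluorescence over baseline, integrated ratio, B score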
RGS4 inh: RGS4 inhibitors, primary screen, cell-based, HEK293 M3R inducible RGS4, calcium flux; B-score at 10 µM; actives 0.45% (n = 310,000); Regulator of G-protein signaling 4 (Homo sapiens), P49798; AID 463165, 2010; Fluo-4 calcium flux; stronger effect = higher value; triggered by carbachol at its EC20;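 active means B-score, a plate-corrected calcium signal, over three deviations above library mean, with baseline fluorescence within five deviations of library mean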;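 further: RGS4 expression induced by doxycycline in cells with stable M3 receptor; B-score is computed from the integrated fluorescence ratio over baseline after carbachol; higher B-score means a larger calcium signal and so more RGS4 inhibition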
Target sequence (P49798 whole entry, looked up): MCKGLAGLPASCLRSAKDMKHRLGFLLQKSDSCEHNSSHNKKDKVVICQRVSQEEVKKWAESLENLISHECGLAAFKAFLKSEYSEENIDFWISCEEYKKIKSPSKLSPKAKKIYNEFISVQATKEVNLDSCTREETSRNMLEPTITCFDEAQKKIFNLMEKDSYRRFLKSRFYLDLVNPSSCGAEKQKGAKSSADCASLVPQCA
MrgX1 antag conf: MrgX1 receptor antagonists, duplicate retest, confirmation, HEK293 cells, Fluo-4 calcium flux; remaining BAM8-22 calcium response % of control (stronger effect = lower value), % at 10 µM; actives 19% (n = 2,300); BAM8-22 calcium flux; stronger effect = lower value; AID 602420, 2012; shares compounds with MrgX1 antag;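 active means remaining agonist calcium response no higher than 100% minus 3 SD of agonist-only control wells, with starting fluorescence near control levels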;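 further: agonist BAM8-22 given at a near maximal EC90 to ECmax level; peak minus minimum fluorescence divided by baseline after agonist addition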
HEK293 Ca flux: nonspecific calcium signal in parental HEK293, confirmation, counter-screen for MrgX1 antagonist project, parental HEK293 cells, Fluo-4 calcium flux; Fluo-4 calcium fluorescence, FDSS; fluorescence ratio F(max-min)/F0 at 10 µM; shares compounds with MrgX1 antag; AID 624111, 2012; actives 2% (n = 4,000);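 active means duplicate-averaged calcium fluorescence ratio at least three times the standard deviation of buffer wells, a nonspecific response in parental cells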
HEK293 Ca counter: calcium response in parental HEK293 cells, primary screen, counter-screen for MrgX1 allosteric activator project, cell-based, Fluo-4 calcium flux, duplicate; shares compounds with MrgX1 antag; Fluo-4 fluorescence ratio; stronger effect = higher value; fluorescence ratio F(max-min)/F0 at 10 µM; actives 0.4% (n = 4,000);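 active means calcium fluorescence ratio, averaged over duplicates, at least 3 SD of the buffer-well ratio, meaning a nonspecific response in receptor-free cells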;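 further: untransfected parental HEK293 lacking MrgX1 used as counterscreen for MrgX1 allosteric activators; fluorescence change taken during the second addition on a kinetic imager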
HEK293 Ca cntr2: calcium response in parental HEK293 cells, primary screen, counter-screen for MrgX1 agonist project, cell-based, Fluo-4 calcium flux, duplicate, agonist mode | shares compounds with MrgX1 antag | Fluo-4 calcium fluorescence (FDSS); stronger effect = higher value | fluorescence ratio F(max-min)/F0 at 10 µM | actives 8.7% (n = 4,000) | AID 624115, 2012;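 active means calcium fluorescence ratio at least three times the spread of buffer wells, meaning a non-specific response in parental cells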
Hits are given with their value.

Screening O=C(Nc1ccccc1)c1ccc(COc2ccccc2)cc1 returned Kir21 inh inactive, MrgX1 antag inactive, MrgX1 allo act inactive, MrgX1 ag inactive, RGS4 pot inactive and RGS4 inh inactive.
For COc1ccc(NS(=O)(=O)c2cn(C)c(=O)n(C)c2=O)c(OC)c1 the results were Kir21 inh inactive, MrgX1 antag inactive, MrgX1 allo act inactive, MrgX1 ag inactive, RGS4 pot inactive and RGS4 inh inactive.
Fc1ccccc1NC(=S)Nc1ccc(Br)cc1 was read as Kir21 inh inactive, MrgX1 antag -6.07, MrgX1 allo act inactive, MrgX1 ag inactive, RGS4 pot inactive, RGS4 inh inactive, MrgX1 antag conf 71.0%, HEK293 Ca flux inactive, HEK293 Ca counter inactive and HEK293 Ca cntr2 inactive.
Screening Cc1c(C(=O)O)[nH]c2c1C(=O)CC(c1ccc(Cl)cc1)C2 (centres undefined) returned Kir21 inh inactive, MrgX1 antag -4.5, MrgX1 allo act inactive, MrgX1 ag inactive, RGS4 pot inactive, RGS4 inh inactive, MrgX1 antag conf inactive, HEK293 Ca flux inactive, HEK293 Ca counter inactive and HEK293 Ca cntr2 inactive.
Screening CCOC(=O)c1c(C)[nH]c(C)c1C(=O)CSc1nc2ccccc2c(=O)n1-c1ccc(F)cc1 returned Kir21 inh inactive, MrgX1 antag -5.3, MrgX1 allo act inactive, MrgX1 ag inactive, RGS4 pot inactive, RGS4 inh inactive, MrgX1 antag conf 83%, HEK293 Ca flux inactive, HEK293 Ca counter inactive and HEK293 Ca cntr2 inactive.
`O=C(NCc1cn2ccsc2n1)c1c(F)cccc1Cl` gave Kir21 inh inactive, MrgX1 antag -5, MrgX1 allo act inactive, MrgX1 ag inactive, RGS4 pot inactive, RGS4 inh inactive, MrgX1 antag conf inactive, HEK293 Ca flux inactive, HEK293 Ca counter inactive and HEK293 Ca cntr2 inactive.
CN(C)c1nc(SCc2ccccc2)nc(N2CCOCC2)n1 was read as Kir21 inh inactive, MrgX1 antag -6.37, MrgX1 allo act inactive, MrgX1 ag inactive, RGS4 pot inactive, RGS4 inh inactive, MrgX1 antag conf inactive, HEK293 Ca flux inactive, HEK293 Ca counter inactive and HEK293 Ca cntr2 inactive.
For CSC1=NCCN1C(=O)COc1ccccc1 the results were Kir21 inh inactive, MrgX1 antag inactive, MrgX1 allo act inactive, MrgX1 ag inactive, RGS4 pot inactive and RGS4 inh inactive.
Screening CC1=C(C(=O)OC(C)C)C(c2ccccc2Cl)CC(=O)N1 (centres undefined) returned Kir21 inh inactive, MrgX1 antag inactive, MrgX1 allo act inactive, MrgX1 ag inactive, RGS4 pot inactive and RGS4 inh inactive.
For Cn1c(SCC(=O)c2cc(Cl)c(Cl)s2)nnc1-c1ccco1 the results were Kir21 inh inactive, MrgX1 antag -4.8, MrgX1 allo act inactive, MrgX1 ag inactive, RGS4 pot inactive, RGS4 inh inactive, MrgX1 antag conf inactive, HEK293 Ca flux inactive, HEK293 Ca counter inactive and HEK293 Ca cntr2 inactive.

Screens from PubChem.
